According to ChEMBL document CHEMBL2010721, “Growth inhibition of Mycobacterium smegmatis by prodrugs of deoxyxylulose phosphate reducto-isomerase inhibitors, promising anti-mycobacterial agents” (Eur J Med Chem, 2012):
≈ marks a conversion by molar mass, not a printed value. Calls of active or inactive are those of the source. The rule behind the calls is not given here.

Experiments:
[1] = biological target: T1, 1-deoxy-D-xylulose 5-phosphate reductoisomerase (Mycobacterium smegmatis (strain ATCC 700084 / mc(2)155), UniProt A0QVH7); assay: Inhibition of Mycobacterium smegmatis DSM 43756 ATCC 19420 N-terminal his-tagged DXR expressed in XL1-blue Escherichia coli using NADPH and DXP as substrate preincubated for 2 mins […]; parameters: species or system Mycolicibacterium smegmatis
T1 sequence (A0QVH7 whole entry): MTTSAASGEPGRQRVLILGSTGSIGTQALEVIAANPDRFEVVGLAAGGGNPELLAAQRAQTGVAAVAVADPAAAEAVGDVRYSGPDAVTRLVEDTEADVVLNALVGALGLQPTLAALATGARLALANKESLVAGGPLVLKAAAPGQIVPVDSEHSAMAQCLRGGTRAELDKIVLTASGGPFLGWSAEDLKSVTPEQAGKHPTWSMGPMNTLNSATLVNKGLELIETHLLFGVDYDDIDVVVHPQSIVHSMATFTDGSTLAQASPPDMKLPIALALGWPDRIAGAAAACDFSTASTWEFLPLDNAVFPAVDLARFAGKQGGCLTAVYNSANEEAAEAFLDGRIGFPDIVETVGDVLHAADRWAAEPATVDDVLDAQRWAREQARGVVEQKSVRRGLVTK
Procedure, shortened: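 N-terminal His-tagged M. smegmatis DXR, Ni²⁺-purified and kept in glycerol/NaCl buffer. Assay at 37 °C in 50 mM Tris/HCl pH 7.5 with 3 mM MgCl₂, 2 mM DTT, 0.15 mM NADPH and 0.5 mM DXP. Enzyme and inhibitor were preincubated 2 min with NADPH, then DXP started the reaction. Initial rates were read as A340 decrease. Inhibitor range was 0.1–0.6 or 0.2–2 µM. IC50 came from residual activity vs log concentration, mean of two determinations.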

[2] = test system: Mycolicibacterium smegmatis; assay: Antimycobacterial activity against Mycobacterium smegmatis at 400 nmol/disc after 24 hrs by paper disc diffusion method; type: functional
Procedure, shortened: (§1)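 M. smegmatis (grown at 37 °C) was spread from a tenfold-diluted overnight culture on agar plates containing yeast extract, malt extract, CaCO₃ and glucose. Compounds were dissolved at 100 mM in DMSO or water, and 4 µL was put on each 6 mm disc. Isoniazid was dissolved at 7.5 mM, and 2 µL was put on each disc. Inhibition zones were read after 24 h at 37 °C.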

[3] = test system: Mycolicibacterium smegmatis; assay: Antimycobacterial activity against Mycobacterium smegmatis; type: functional
[4] = test system: Escherichia coli; assay: Inhibition of Escherichia coli DXR at 1 uM
[5] = test system: Escherichia coli; assay: Antimycobacterial activity against Escherichia coli at 400 nmol/disc after 24 hrs by paper disc diffusion method; type: functional, organism-based
[6] = test system: Mycolicibacterium smegmatis; assay: Antimycobacterial activity against Mycobacterium smegmatis assessed as viability at 500 uM after 5 hrs by resazurin test; type: functional, organism-based
Procedure, shortened: (§2)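 A fresh M. smegmatis preculture was adjusted to McFarland 0.5. Then 0.2 mL went into 1.8 mL medium with inhibitor (final isoniazid 10–40 µM; other compound 250–1000 µM), shaken 24 h at 37 °C. Of this, 50 µL was added to 150 µL fresh medium, in duplicate, plus 0.01% resazurin. Plates were kept at 37 °C, and the blue-to-pink change was followed by eye for 12 h, with growth and sterile controls.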

[7] = biological target: T2, 1-deoxy-D-xylulose 5-phosphate reductoisomerase (Mycobacterium smegmatis (strain ATCC 700084 / mc(2)155)) (UniProt A0QVH7); assay: Inhibition of Mycobacterium smegmatis DSM 43756 ATCC 19420 N-terminal his-tagged DXR expressed in XL1-blue Escherichia coli using NADPH and DXP as substrate at 1 uM […]; details: Mycolicibacterium smegmatis
T2 sequence (whole entry): T1 sequence (A0QVH7 whole entry)

[8] = test system: Mycolicibacterium smegmatis; assay: Antimycobacterial activity against Mycobacterium smegmatis assessed as viability at 250 uM after 15 mins by resazurin test; type: functional, organism-based; procedure, shortened: as §2
[9] = test system: Mycobacterium tuberculosis; assay: Antimycobacterial activity against Mycobacterium tuberculosis; type: functional
[10] = test system: Mycolicibacterium smegmatis; assay: Antimycobacterial activity against Mycobacterium smegmatis assessed as viability at 10 uM after 1 hr by resazurin test; type: functional, organism-based; procedure, shortened: as §2
[11] = test system: Mycolicibacterium smegmatis; assay: Antimycobacterial activity against Mycobacterium smegmatis at 15 nmol/disc after 24 hrs by paper disc diffusion method; type: functional; procedure, shortened: as §1
[12] = test system: Mycolicibacterium smegmatis; assay: Antimycobacterial activity against Mycobacterium smegmatis assessed as viability at 20 uM after 5 to 12 hrs by resazurin test; type: functional, organism-based; procedure, shortened: as §2
[13] = biological target: T1, 1-deoxy-D-xylulose 5-phosphate reductoisomerase (Mycobacterium smegmatis (strain ATCC 700084 / mc(2)155), UniProt A0QVH7); assay: Inhibition of Mycobacterium smegmatis DXR; parameters: species or system Mycolicibacterium smegmatis
Procedure, shortened: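 His-tagged M. smegmatis DXR (N-terminal tag, expressed in E. coli, Ni2+ column purified) was pre-incubated with inhibitor and 0.15 mM NADPH for 2 min at 37 °C in 50 mM Tris/HCl pH 7.5, 3 mM MgCl2, 2 mM DTT. Reaction started with 0.5 mM DXP; initial rates from NADPH absorbance decrease at 340 nm. IC50 from residual activity versus log inhibitor concentration; mean of two independent determinations.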

| Structure (SMILES) | IC50 [1] | growth inhibition (GI) [2] | growth inhibition (GI) [5] | further results |
| --- | --- | --- | --- | --- |
| CC(=O)N(O)CCCP(=O)(O)O [FR-900098] | 320 nM | inactive | – | – |
| CCCC(=O)OCOP(=O)(CCCC(=O)N(C)O)OCOC(=O)CCC | – | – | inactive | MIC [3]: 250 µM (≈ 99.3 µg/mL); inhibition [4]: inactive; diameter of the inhibition zone (DIZ) [2]: 23 mm; growth inhibition (GI) [6]: Active; inhibition [7]: inactive; growth inhibition (GI) [8]: inactive |
| CCCC(=O)OCOP(=O)(CCCN(O)C=O)OCOC(=O)CCC | – | inactive | inactive | – |
| O=C(CCCP(=O)(OCOC(=O)c1ccccc1)OCOC(=O)c1ccccc1)NO | – | inactive | inactive | – |
| CCCC(=O)OCOP(=O)(CCCN(O)C(C)=O)OCOC(=O)CCC | – | inactive | inactive | inhibition [4]: inactive; inhibition [7]: inactive |
| CN(O)C(=O)CCCP(=O)(O)O | 410 nM | inactive | – | – |
| CCCC(=O)OCOP(=O)(CCCC(=O)NO)OCOC(=O)CCC | – | inactive | inactive | – |
| CC(C)(C)C(=O)OCOP(=O)(CCCC(=O)NO)OCOC(=O)C(C)(C)C | – | inactive | inactive | – |
| NNC(=O)c1ccncc1 [ISONIAZID] | – | – | – | MIC [9]: 7 µg/mL (≈ 51 µM); MIC [3]: 10 µM (≈ 1.37 µg/mL); growth inhibition (GI) [10]: inactive; diameter of the inhibition zone (DIZ) [11]: 29 mm; growth inhibition (GI) [12]: inactive |
| CN(O)C(=O)CCCP(=O)(OCOC(=O)c1ccccc1)OCOC(=O)c1ccccc1 | – | – | inactive | MIC [9]: 25 µg/mL (≈ 53.7 µM); diameter of the inhibition zone (DIZ) [2]: 11 mm |
| O=C(CCCP(=O)(O)O)NO | 1480 nM | inactive | – | – |
| CN(O)C(=O)CCCP(=O)(OCOC(=O)C(C)(C)C)OCOC(=O)C(C)(C)C | – | – | inactive | MIC [9]: 50 µg/mL (≈ 118 µM); diameter of the inhibition zone (DIZ) [2]: 15 mm |
| O=CN(O)CCCP(=O)(O)O [FOSMIDOMYCIN] | 510 nM | inactive | – | IC50 [13]: 80 nM |
